Data set [1] is described as follows: folding enthalpy; higher = less favourable; fluorescence melt of hairpins on a sequencing array, two-state fit. The note with it: sodium 0.088 M. In a few lines: (§1)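 To match UV melts, fitted temperatures were raised by 9.35 °C. These fits were bootstrapped two-state models that gave melting temperature and folding enthalpy, combined by inverse variance over four replicates. The input was normalised Cy3 fluorescence of library hairpins with annealed Cy3 and quencher oligos on a sequenced MiSeq flow cell, imaged in 50 mM Na-HEPES pH 8.0, 25 mM NaCl in 2.5 °C steps up to 60 °C.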

Data set [2] is described as follows: melting temperature; fluorescence melt of hairpins on a sequencing array, two-state fit, raised by 9.35 °C to match UV melts. The note with it: sodium 0.088 M. In a few lines:
as §1

The values below come from the array DNA melting data of Ke et al. (doi:10.1101/2024.01.08.574731).

As to GATCCGGGAAACTGGATC (((((.(....).))))), in data set [1], the folding enthalpy is -41.7 kcal/mol. In addition, the Tm in data set [2] is 52.1 °C.

Regarding GATCCGGGACCGGATC ((((((....)))))), the folding enthalpy in data set [1] is -44.4 kcal/mol. The Tm in data set [2] is 65.4 °C.

In the case of GATCCGGGGACGGATC ((((((....)))))), in data set [1], the folding enthalpy was -41.6 kcal/mol. Moreover, in data set [2], the Tm was found to be 61.9 °C.

Consider GATCCGGTAGCGGATC ((((((....)))))), for which the folding enthalpy in data set [1] is -31.3 kcal/mol. In addition, in data set [2], the Tm stood at 64.2 °C.

With GATCCGGTTCCGGATC ((((((....)))))), the folding enthalpy in data set [1] is -43 kcal/mol. The Tm in data set [2] worked out at 62.7 °C.

On to GATCCGGTTCGGATC ((((((...)))))), for which the folding enthalpy in data set [1] was -31.5 kcal/mol. Moreover, the Tm in data set [2] turned out to be 63.6 °C.

As for GATCCGGTTGCGGATC ((((((....)))))), the folding enthalpy in data set [1] is -40.3 kcal/mol. In addition, in data set [2], the Tm was 59.6 °C.

As for GATCCGTAGACGGATC ((((((....)))))), in data set [1], the folding enthalpy is -42.9 kcal/mol. Moreover, the Tm in data set [2] came to 58.2 °C.

As for GATCCGTCACGGATC ((((((...)))))), in data set [1], the folding enthalpy is -34.7 kcal/mol. In data set [2], the Tm worked out at 60.6 °C.

As for GATCCGTCCACGGATC ((((((....)))))), the folding enthalpy in data set [1] is -43 kcal/mol. Moreover, the Tm in data set [2] was 64.1 °C.

For the sequence GATCCGTCGACGGATC ((((((....)))))), the folding enthalpy in data set [1] is -48.8 kcal/mol. Also, the Tm in data set [2] is 61.9 °C.

GATCCGTCGCGGATC ((((((...)))))): the folding enthalpy in data set [1] was -35.8 kcal/mol. Also, the Tm in data set [2] amounted to 59 °C.

Regarding GATCCGTGAACGGATC ((((((....)))))), the folding enthalpy in data set [1] was -33.1 kcal/mol. Also, the Tm in data set [2] is 60.5 °C.

Take GATCCGTGATCGGATC ((((((....)))))): the folding enthalpy in data set [1] is -32.1 kcal/mol. Besides, the Tm in data set [2] came out at 58.6 °C.

Regarding GATCCGTTAGCGGATC ((((((....)))))), in data set [1], the folding enthalpy was -39.9 kcal/mol. In addition, in data set [2], the Tm is 60.8 °C.

As to GATCCGTTCCGGATC ((((((...)))))), the folding enthalpy in data set [1] was -46 kcal/mol. The Tm in data set [2] was found to be 59.2 °C.

In the case of GATCCTAAGGAGGATC ((((((....)))))), the folding enthalpy in data set [1] was -25.2 kcal/mol. Moreover, the Tm in data set [2] was found to be 49.3 °C.

Regarding GATCCTAATGAGGATC ((((((....)))))), the folding enthalpy in data set [1] was -34.1 kcal/mol. Moreover, the Tm in data set [2] was 50.5 °C.

As for GATCCTACAAAGGATC ((((((....)))))), the folding enthalpy in data set [1] was -36.3 kcal/mol. Further, the Tm in data set [2] turned out to be 49.5 °C.

With GATCCTACCAGGATC ((((((...)))))), in data set [1], the folding enthalpy is -39.6 kcal/mol. The Tm in data set [2] worked out at 54.9 °C.

With GATCCTACGAAGGATC ((((((....)))))), the folding enthalpy in data set [1] is -35.9 kcal/mol. The Tm in data set [2] was 50.3 °C.

With GATCCTACGCAGGATC ((((((....)))))), in data set [1], the folding enthalpy is -35 kcal/mol. For the same sequence, the Tm in data set [2] amounted to 51.1 °C.

For GATCCTACGGAGGATC ((((((....)))))), the folding enthalpy in data set [1] is -35 kcal/mol. Besides, in data set [2], the Tm is 50.9 °C.

Take GATCCTACTCAGGATC ((((((....)))))): the folding enthalpy in data set [1] was -32.3 kcal/mol. Further, the Tm in data set [2] was 52 °C.

For the sequence GATCCTAGATAGGATC ((((((....)))))), the folding enthalpy in data set [1] was -36.1 kcal/mol. The Tm in data set [2] turned out to be 50.8 °C.

As to GATCCTATACAGGATC ((((((....)))))), in data set [1], the folding enthalpy was -38.1 kcal/mol. In data set [2], the Tm is 52.4 °C.

For GATCCTATATAGGATC ((((((....)))))), the folding enthalpy in data set [1] was -46.7 kcal/mol. Besides, the Tm in data set [2] worked out at 52.3 °C.

Consider GATCCTATGAAGGATC ((((((....)))))), for which the folding enthalpy in data set [1] was -34 kcal/mol. The Tm in data set [2] was 51 °C.

For the sequence GATCCTATGGAGGATC ((((((....)))))), in data set [1], the folding enthalpy was -35.2 kcal/mol. The Tm in data set [2] is 50.6 °C.

With GATCCTATTCAGGATC ((((((....)))))), in data set [1], the folding enthalpy is -44 kcal/mol. Moreover, the Tm in data set [2] turned out to be 52.6 °C.

For the sequence GATCCTATTTAGGATC ((((((....)))))), the folding enthalpy in data set [1] is -40.6 kcal/mol. Moreover, the Tm in data set [2] turned out to be 54.4 °C.

As to GATCCTCAAAGGATC ((((((...)))))), the folding enthalpy in data set [1] was -32.1 kcal/mol. Besides, in data set [2], the Tm came to 50.6 °C.

As to GATCCTCAACAGGATC ((((((....)))))), the folding enthalpy in data set [1] is -37.2 kcal/mol. Further, in data set [2], the Tm was 48.7 °C.

On to GATCCTCACAGGATC ((((((...)))))), for which the folding enthalpy in data set [1] was -27.2 kcal/mol. Besides, the Tm in data set [2] is 54 °C.

As to GATCCTCAGCAGGATC ((((((....)))))), the folding enthalpy in data set [1] is -33.2 kcal/mol. For the same sequence, the Tm in data set [2] amounted to 48.8 °C.

Turning to GATCCTCATCAGGATC ((((((....)))))), the folding enthalpy in data set [1] was -37 kcal/mol. In data set [2], the Tm is 49.7 °C.

Take GATCCTCCATAGGATC ((((((....)))))): the folding enthalpy in data set [1] is -33.5 kcal/mol. Further, in data set [2], the Tm came out at 51.1 °C.

For GATCCTCCTAGGATC ((((((...)))))), the folding enthalpy in data set [1] is -39.2 kcal/mol. Further, in data set [2], the Tm was determined as 54 °C.
